# Data from paper PMC2233868 (The Journal of General Physiology, 2002).
# Several values for one entry are separate records, joined by “and”; a condition that tells them apart may be missing. Identical values can stand only once. Entries after “also recorded” stand apart in the source; their conditions may differ. Like-named read-outs stand apart in the source and are kept apart here.
# How the values were obtained:
# [1] = tested on: volume-regulated anion channels (VRAC); test: Whole cell membrane current; conditions: for membrane leakiness: extracellular ATP 10 mM or higher, high concentrations of ADP; for r = k12(0)/k10(0) / δ, electrical distance of binding site inside the channel: pooled cells; for voltage dependence of VRAC block / effect on outward component of VRAC current: total nucleotide concentration 1 mM; for effect on outward component of VRAC current: HTS 17%
# [2] = tested on: bovine aortic endothelial cells (BAEC); assay type: cell-based
# prostate cancer cells = conditions: ref Sauer et al., 2000; cited from earlier work
# [3] = tested on: cultured ciliary epithelial cells; conditions: ref Mitchell et al., 1998; cited from earlier work
# [4] = tested on: bovine aortic endothelial cells (BAEC); conditions: disruption of the actin cytoskeleton; ref Koyama et al., 2001; cited from earlier work
# [5] = tested on: bovine aortic endothelial cells (BAEC); test: HTS-induced NO production, DAF-2 fluorescence; assay type: cell-based
# In short: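 NO was imaged with DAF-2 in first-subculture bovine aortic endothelial cells bathed in modified Krebs solution (1.5 mM Ca2+, pH 7.3), made hypotonic with distilled water. Fluorescence in each experiment was normalized to a reference image taken before the hypotonic challenge. n = cells examined; mean ± SEM; Student's unpaired t test, P < 0.05 significant.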
# [6] = tested on: bovine aortic endothelial cells (BAEC); test: HTS-induced Ca2+ oscillations, fura-2 fluorescence; assay type: cell-based; conditions: HTS 40%; glibenclamide 100 μM
# [7] = tested on: bovine aortic endothelial cells (BAEC); test: Ca2+ transients induced by exogenously applied ATP, fura-2; assay type: cell-based; conditions: exogenous ATP 1 μM
# In short: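 [Ca2+]i tracked by fura-2 fluorescence using digital fluorescence microscopy at room temperature (20–25°C). Mean ± SEM; Student's unpaired t test, P < 0.05 significant.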
# [8] = tested on: VRAC currents in BC3H1 and C2C12 cells; conditions: concentrations up to 100 μM; ref Voets et al., 1997; cited from earlier work
# [9] = tested on: large conductance anion channel (368 pS); conditions: ref Li et al., 2000; cited from earlier work
# [10] = 10 or 20 mM extracellular ADP, extracellular Cl− 2 mM
# [11] = fit to simplified Eq. 2, total nucleotide 1 mM
# [12] = representative data, Figs. 4 C (dashed line) and 5 B, Eq. 2
# [13] = fit to Eq. 1, extracellular ATP total 1 mM
# [14] = representative cell, Fig. 4 C solid line, Eq. 1
# [15] = 20% HTS, 10 min, fluoxetine 1 μM, glibenclamide 100 μM, tamoxifen 10 μM, verapamil 10 μM, P < 0.01
smiles,measurement,setting,value
Nc1ncnc2c1ncn2[C@@H]1O[C@H](COP(=O)(O)OP(=O)(O)O)[C@@H](O)[C@H]1O [ADP],effect on outward component of VRAC current in low Cl− hypotonic solution,"[1]; 1 mM extracellular ADP, extracellular Cl− 2 mM",still inhibited
same,effect on inward current in low Cl− hypotonic solution,[1]; [10],virtually no effect
same,effect on outward current in low Cl− hypotonic solution,[1]; [10],significantly enhanced
same,membrane leakiness,[1],did not cause membrane leakiness
same,r = k12(0)/k10(0),[1]; [11],0.23 ± 0.05
same,"δ, electrical distance of binding site inside the channel",[1]; [11],0.48 ± 0.01
same,r of the fitted curve,[1]; [12],0.26
same,δ of the fitted curve,[1]; [12],0.40
same,voltage dependence of VRAC block,[1],less voltage sensitive; also recorded: bell-shaped voltage-dependent inhibition
Nc1ncnc2c1ncn2[C@@H]1O[C@H](COP(=O)(O)O)[C@@H](O)[C@H]1O [AMP],voltage dependence of VRAC block,[1],weakly voltage-dependent
Nc1ncnc2c1ncn2[C@@H]1O[C@H](COP(=O)(O)OP(=O)(O)OP(=O)(O)O)[C@@H](O)[C@H]1O [ATP],activation of a VRAC-like current in isotonic solutions,"[1]; exogenous ATP, isotonic solution",did not activate
same,membrane leakiness,[1],induced membrane leakiness
same,membrane potential of maximum inhibition of outward VRAC current,"[1]; extracellular ATP total 1 mM, free 0.15 mM",30–40 mV
same,r = k12(0)/k10(0),[1]; [13],0.38 ± 0.08
same,"δ, electrical distance of binding site inside the channel",[1]; [13],0.41 and 0.41 ± 0.03
same,r = k12(0)/k10(0),[1]; [11],0.42 ± 0.16
same,"δ, electrical distance of binding site inside the channel",[1]; [11],0.42 ± 0.02
same,r of the fitted curve,[1]; [14],0.29
same,δ of the fitted curve,[1]; [14],0.42
same,r of the fitted curve,[1]; [12],0.22
same,δ of the fitted curve,[1]; [12],0.43
same,voltage dependence of VRAC block,[1],marked voltage dependency
same,effect on outward component of VRAC current,[1],inhibited
"C[C@H]1CCC/C=C/[C@@H]2C[C@H](O)C[C@H]2[C@H](O)/C=C/C(=O)O1 [Brefeldin A, brefeldin A]",effect on HTS-induced VRAC currents,"[1]; pretreated with 3 μg/ml for 2.5 h, HTS 20%, −50 mV and 100 mV","did not, however, affect"
same,effect on HTS-induced ATP release,"[2]; pretreated with 3 μg/ml for 2.5 h, HTS 20%","did not, however, affect"
Nc1ccn([C@@H]2O[C@H](COP(=O)(O)OP(=O)(O)OP(=O)(O)O)[C@@H](O)[C@H]2O)c(=O)n1 [CTP],r = k12(0)/k10(0),[1]; [11],0.21 ± 0.09
same,"δ, electrical distance of binding site inside the channel",[1]; [11],0.47 ± 0.02
same,r of the fitted curve,[1]; [12],0.057
same,δ of the fitted curve,[1]; [12],0.44
same,voltage dependence of VRAC block,[1],bell-shaped voltage-dependent inhibition
Nc1nc2c(ncn2[C@@H]2O[C@H](COP(=O)(O)OP(=O)(O)OP(=O)(O)O)[C@@H](O)[C@H]2O)c(=O)[nH]1 [GTP],r = k12(0)/k10(0),[1]; [11],0.70 ± 0.30
same,"δ, electrical distance of binding site inside the channel",[1]; [11],0.41 ± 0.06
same,r of the fitted curve,[1]; [12],0.24
same,δ of the fitted curve,[1]; [12],0.44
same,voltage dependence of VRAC block,[1],bell-shaped voltage-dependent inhibition
O=C(O)c1cc([N+](=O)[O-])ccc1NCCCc1ccccc1 [NPPB],effect on ATP release,prostate cancer cells,suppressed
same,effect on ATP release,[3],suppressed
O=c1ccn([C@@H]2O[C@H](COP(=O)(O)OP(=O)(O)OP(=O)(O)O)[C@@H](O)[C@H]2O)c(=O)[nH]1 [UTP],r = k12(0)/k10(0),[1]; [11],0.14 ± 0.05
same,"δ, electrical distance of binding site inside the channel",[1]; [11],0.39 ± 0.04
same,r of the fitted curve,[1]; [12],0.13
same,δ of the fitted curve,[1]; [12],0.42
same,voltage dependence of VRAC block,[1],bell-shaped voltage-dependent inhibition
Nc1ncnc2c1ncn2[C@@H]1O[C@H](CO)[C@@H](O)[C@H]1O [adenosine],effect on outward component of VRAC current,[1],does not inhibit
C=C1[C@@H](C)[C@H]2[C@H](Cc3ccccc3)NC(=O)[C@]23OC(=O)/C=C/[C@H](O)CCC[C@@H](C)C/C=C/[C@H]3[C@@H]1O [cytochalasin B],effect on HTS-induced ATP release,[4],does not inhibit
CNCCC(Oc1ccc(C(F)(F)F)cc1)c1ccccc1 (centres unmarked) [fluoxetine],effect on HTS-induced NO production,[5],abolished
same,effect on HTS-induced ATP release,[2]; [15],Inhibition
same,effect on HTS-induced Ca2+ oscillations,[6],abolished
COc1ccc(Cl)cc1C(=O)NCCc1ccc(S(=O)(=O)NC(=O)NC2CCCCC2)cc1 [glibenclamide],effect on ADP-induced outward current,"[1]; 100 μM, low Cl− hypotonic solution, unpublished data",suppressed
same,effect on HTS-induced NO production,[5],abolished
same,effect on HTS-induced ATP release,[2]; [15],Inhibition
same,effect on Ca2+ transients induced by exogenously applied ATP,[7],did not affect
same,effect on HTS-induced Ca2+ oscillations,[6],abolished
CC/C(=C(\c1ccccc1)c1ccc(OCCN(C)C)cc1)c1ccccc1 [tamoxifen],effect on ATP release,prostate cancer cells,effective
same,effect on HTS-induced ATP release,[2]; [15],Inhibition
same,effect on VRAC currents,[8],did not significantly inhibit
same,effect on large conductance anion channel,[9],activates
COc1ccc(CCN(C)CCCC(C#N)(c2ccc(OC)c(OC)c2)C(C)C)cc1OC (centres unmarked) [verapamil],effect on HTS-induced NO production,[5],abolished
same,effect on HTS-induced ATP release,[2]; [15],Inhibition
same,effect on HTS-induced Ca2+ oscillations,[6],abolished
